Measured values: ChEMBL document CHEMBL5500387, “Design, synthesis of combretastatin A-4 piperazine derivatives as potential antitumor agents by inhibiting tubulin polymerization and inducing autophagy in HCT116 cells” (Eur J Med Chem, 2024)
The source made the active and inactive calls. No cut-off for these calls is given here.

Columns and labels:
A549 [1] = assay: Induction of apoptosis in human A549 cells assessed as live cells at 0.3 uM measured after 24 hrs by Annexin V-APC/PI staining based flow cytometry analysis (reference value: 96.91%); format: functional
A549 [2] = assay: Induction of cell cycle arrest in human A549 cells assessed as accumulation of cells at G2/M phase at 0.2 uM measured after 24 hrs by PI/RNase staining based analysis (reference value: 10.22%); format: functional
A549 [3] = assay: Induction of apoptosis in human A549 cells assessed as dead cells at 0.3 uM measured after 24 hrs by Annexin V-APC/PI staining based flow cytometry analysis (reference value: 0.50%); format: functional
HCT-116 = assay: Induction of cell cycle arrest at G2/M phase in human HCT-116 cells assessed as reduction in Cyclin B1 protein expression measured after 48 hrs by Western blot analysis; format: functional, cell-based; details: dose 0.1-0.3 µM
How it was run: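 HCT116 cells given 0.1, 0.2 or 0.3 μM for 48 h, with 0.1% DMSO control. Lysates run on SDS-PAGE and blotted to PVDF. Probed with anti-Cdc2 and anti-Cyclin B1 (1:1000), β-actin as loading control, HRP secondary, and chemiluminescence. Band quantities expressed relative to control set to 1. Three independent experiments.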

A549 [4] = assay: Induction of apoptosis in human A549 cells assessed as dead cells at 0.2 uM measured after 24 hrs by Annexin V-APC/PI staining based flow cytometry analysis (reference value: 0.50%); format: functional
A549 [5] = assay: Induction of cell cycle arrest in human A549 cells assessed as accumulation of cells at G2/M phase at 0.1 uM measured after 24 hrs by PI/RNase staining based analysis (reference value: 10.22%); format: functional
Tubulin (Homo sapiens) = Tubulin (Homo sapiens) (UniProt P68371+Q9H4B7+P0DPH7+P68366+Q13509+Q71U36+P04350+Q3ZCM7+P07437+P68363+Q9BQE3+Q6PEY2+Q13885+Q9BVA1+Q9BUF5); assay: Disruption of microtubule network in human HCT-116 cells at 0.1 to 0.3 uM measured after 48 hrs by immunofluorescent staining based analysis; format: cell-based; details: dose 0.1-0.3 µM
How it was run: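 HCT116 cells (1×10^5/well suspension) settled on glass slides overnight at 37 °C, 5% CO2. Treated 48 h with 0.1, 0.2 or 0.3 μM, or 0.1% DMSO. Fixed in 4% paraformaldehyde, permeabilised with 0.5% Triton X-100, blocked. Anti-α-tubulin (1:4000) at 4 °C overnight, then Alexa488 anti-mouse IgG 1 h. DAPI mount, confocal imaging.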

A549 [6] = assay: Induction of apoptosis in human A549 cells assessed as live cells at 0.1 uM measured after 24 hrs by Annexin V-APC/PI staining based flow cytometry analysis (reference value: 96.91%); format: functional

Question: Which results are given for `COc1ccc(/C=C(/C(=O)N2CCN(c3ccc(C)cc3)CC2)c2cc(OC)c(OC)c(OC)c2)cc1O`?
Answer: Activity (A549 [1]): 68.79%; Activity (A549 [2]): 8.51%; Activity (A549 [3]): 1.25%; Activity (HCT-116): Dose-Dependent Effect; Activity (A549 [4]): 1.05%; Activity (A549 [5]): 5.75%; Activity (Tubulin (Homo sapiens)): Active; Activity (A549 [6]): 86.04%
